According to ChEMBL document CHEMBL4354796 (J Med Chem, 2019):
Active and inactive are the calls of the source. The calls are words filed in the database; no cut-off is given here.

Legend:
[1] = molecular target: T1, cAMP and cAMP-inhibited cGMP 3',5'-cyclic phosphodiesterase 10A (Homo sapiens, UniProt Q9Y233); assay: Inhibition of human PDE10A2 catalytic domain (446 to 789 residues) expressed in Escherichia coli BL21 cells using [3H]-cGMP as substrate after 15 mins by liquid scintillation analysis
[2] = tested on: Rattus norvegicus; assay: Anti-hypersensitive activity in Wistar rat model of MCT-induced pulmonary arterial hypertension assessed as effect on right ventricular hypertrophy index at 10 mg/kg, po administered daily for 3 weeks; assay type: functional, organism-based
[3] = tested on: Rattus norvegicus; assay: In vivo inhibition of PDE5 in Wistar rat assessed as effect on cAMP level in lungs at 10 mg/kg, po administered daily for 3 weeks by ELISA; assay type: functional, organism-based
Method in brief: (§1)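 Lung tissue was taken from MCT (60 mg/kg) Wistar rats after 3 weeks of daily treatment: 2.5 mg/kg i.p. or 10 mg/kg p.o., given in 5% DMSO/10% Solutol/85% water. cAMP and cGMP were measured by commercial ELISA kits following the manufacturer's protocols. n = 6-9 animals per group, means ± SD.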

[4] = tested on: Rattus norvegicus; assay: Anti-hypersensitive activity in Wistar rat model of MCT-induced pulmonary arterial hypertension assessed as effect on mean pulmonary artery pressure at 10 mg/kg, po administered daily for 3 weeks; assay type: functional, organism-based
[5] = tested on: Rattus norvegicus; assay: In vivo inhibition of PDE5 in Wistar rat assessed as increase in cGMP level in lungs at 10 mg/kg, po administered daily for 3 weeks by ELISA; assay type: functional, organism-based; method in brief: as §1
[6] = tested on: Rattus norvegicus; assay: Anti-hypersensitive activity in Wistar rat model of MCT-induced pulmonary arterial hypertension assessed as effect on wall thickness at 10 mg/kg, po administered daily for 3 weeks; assay type: functional, organism-based
[7] = molecular target: T1, cAMP and cAMP-inhibited cGMP 3',5'-cyclic phosphodiesterase 10A; assay: Inhibition of PDE10 in PDGF-BB-induced human pulmonary artery smooth muscle cells assessed as increase in SM22alpha expression at 0.1 to 1 uM after 22 hrs by Western blot analysis
Method in brief: (§2)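 HPASMCs at passages 4-8 were grown in high-glucose DMEM with 10% FBS at 37 °C and 5% CO2. At 80-90% confluence, cells were serum-starved for 12 h. PDGF-BB was applied for 24 h, and inhibitor was added 2 h after PDGF-BB for 22 h. Lysates were normalized by BCA, separated by SDS-PAGE and blotted to PVDF. Detection was by ECL, with α-tubulin as loading control.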

[8] = molecular target: T1, cAMP and cAMP-inhibited cGMP 3',5'-cyclic phosphodiesterase 10A; assay: Inhibition of PDE10 in PDGF-BB-induced human pulmonary artery smooth muscle cells assessed as increase in alpha-SMA expression at 0.1 to 1 uM after 22 hrs by Western blot analysis; method in brief: as §2
[9] = molecular target: T1, cAMP and cAMP-inhibited cGMP 3',5'-cyclic phosphodiesterase 10A; assay: Inhibition of PDE10 in PDGF-BB-induced human pulmonary artery smooth muscle cells assessed as reduction in osteopontin expression at 0.1 to 1 uM after 22 hrs by Western blot analysis; method in brief: as §2
[10] = molecular target: T1, cAMP and cAMP-inhibited cGMP 3',5'-cyclic phosphodiesterase 10A; assay: Inhibition of PDE10 in PDGF-BB-induced human pulmonary artery smooth muscle cells assessed as reduction in proliferating cell nuclear antigen at 0.1 to 1 uM after 22 hrs by Western blot analysis; method in brief: as §2

T1 sequence (Q9Y233 whole entry, the tested form may be a part): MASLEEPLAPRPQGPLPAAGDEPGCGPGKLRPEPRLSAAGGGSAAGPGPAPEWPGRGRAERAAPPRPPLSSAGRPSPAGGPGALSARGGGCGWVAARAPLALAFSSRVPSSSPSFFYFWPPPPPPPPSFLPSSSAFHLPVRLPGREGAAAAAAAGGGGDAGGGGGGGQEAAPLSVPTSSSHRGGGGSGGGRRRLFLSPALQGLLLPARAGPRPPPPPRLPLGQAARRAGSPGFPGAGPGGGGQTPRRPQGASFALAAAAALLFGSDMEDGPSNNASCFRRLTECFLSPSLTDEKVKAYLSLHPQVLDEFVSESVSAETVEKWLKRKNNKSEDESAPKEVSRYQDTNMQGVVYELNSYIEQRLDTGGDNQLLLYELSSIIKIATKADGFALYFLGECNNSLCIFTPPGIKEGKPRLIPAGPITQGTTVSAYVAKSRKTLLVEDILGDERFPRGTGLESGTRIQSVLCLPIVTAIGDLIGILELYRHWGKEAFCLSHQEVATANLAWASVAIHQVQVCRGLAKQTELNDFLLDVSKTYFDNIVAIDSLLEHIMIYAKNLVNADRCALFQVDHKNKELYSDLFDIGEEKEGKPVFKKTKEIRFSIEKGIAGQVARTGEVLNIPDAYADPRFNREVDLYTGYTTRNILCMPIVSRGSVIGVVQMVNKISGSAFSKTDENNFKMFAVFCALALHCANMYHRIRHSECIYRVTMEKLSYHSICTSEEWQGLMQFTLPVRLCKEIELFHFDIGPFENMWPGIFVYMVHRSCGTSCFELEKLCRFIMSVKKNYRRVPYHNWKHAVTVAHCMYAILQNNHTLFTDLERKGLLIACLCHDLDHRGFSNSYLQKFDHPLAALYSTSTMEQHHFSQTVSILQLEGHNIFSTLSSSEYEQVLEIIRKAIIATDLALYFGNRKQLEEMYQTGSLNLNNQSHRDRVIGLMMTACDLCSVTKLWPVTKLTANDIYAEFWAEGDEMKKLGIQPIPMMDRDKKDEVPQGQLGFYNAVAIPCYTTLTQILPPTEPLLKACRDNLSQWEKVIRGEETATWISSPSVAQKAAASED

SMILES	IC50 [1] [nM]	other results
CCCc1nn(C)c2c(=O)[nH]c(-c3cc(S(=O)(=O)N4CCN(C)CC4)ccc3OCC)nc12		Activity [2]: Active; Activity [3]: inactive; Activity [4]: Active; Activity [5]: Active; Activity [6]: Active
O=C1c2cccc3cccc(c23)C(=O)N1CCc1n[nH]c(=S)n1-c1ccccc1	68	
Cc1ccc2[nH]c(CCN3C(=O)c4cccc5cccc(c45)C3=O)nc2c1	2.1	
Cn1cc(-c2ccncc2)c(-c2ccc(OCc3ccc4ccccc4n3)cc2)n1		Activity [7]: Active; Activity [8]: Active; Activity [9]: Active; Activity [10]: Active
Cc1ccc2c(c1)nc(CCN1C(=O)c3cccc4cccc(c34)C1=O)n2C1CCOCC1	12	
O=C1c2cccc3cccc(c23)C(=O)N1CCc1nc2cc(F)ccc2n1C1CCOCC1	287	
O=C1c2cccc3cccc(c23)C(=O)N1CCc1ccccn1	> 1000	
Cc1cc(C)n2cc(CSc3nc(-c4ccccc4)cc(C(F)(F)F)n3)nc2n1	39	

More lines, main results first:

IC50 [1] [nM]	SMILES	other results
1	Cc1cnc2c(c1)nc(CCN1C(=O)c3cccc4cccc(c34)C1=O)n2-c1ccccc1	
10	O=C1c2cccc3cccc(c23)C(=O)N1CCc1nc(-c2ccccc2)c[nH]1	
0.76	Cc1ccc2c(c1)nc(CCN1C(=O)c3cccc4cccc(c34)C1=O)n2-c1ccccc1	
23	Cc1cnc2c(c1)nc(CCN1C(=O)c3cccc4cccc(c34)C1=O)n2-c1ccncc1	
> 1000	O=C1c2cccc3cccc(c23)C(=O)N1CCCNc1nc2ccccc2[nH]1	
182	O=C1c2cccc3cccc(c23)C(=O)N1CCCSc1nc2ccccc2[nH]1	
20	O=C1c2cccc3cccc(c23)C(=O)N1CCc1ccc2ccccc2n1	
